Bioassay records as filed in PubChem.
SUMO1-SIM PPI = modulators of human SUMO1-mediated protein-protein interactions; SUMO1 binding to a labelled peptide, TR-FRET, 1 h; inhibition, % at 20 µM; actives 0.33% (n = 360,000); P63165; AID 602429; in the data active means inhibition above about 37%
STEP block = STEP (human) phosphatase inhibition; recombinant STEP, OMFP fluorogenic substrate, fluorescence; inhibition, % at 20 µM; actives 0.25% (n = 360,000);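 active means inhibition at 20 µM, scaled per plate between control wells, above about 37%, limit read from the data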;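 further: 0% = DMSO with enzyme and substrate and 100% = substrate only without enzyme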
Target sequence (P54829 whole entry, looked up): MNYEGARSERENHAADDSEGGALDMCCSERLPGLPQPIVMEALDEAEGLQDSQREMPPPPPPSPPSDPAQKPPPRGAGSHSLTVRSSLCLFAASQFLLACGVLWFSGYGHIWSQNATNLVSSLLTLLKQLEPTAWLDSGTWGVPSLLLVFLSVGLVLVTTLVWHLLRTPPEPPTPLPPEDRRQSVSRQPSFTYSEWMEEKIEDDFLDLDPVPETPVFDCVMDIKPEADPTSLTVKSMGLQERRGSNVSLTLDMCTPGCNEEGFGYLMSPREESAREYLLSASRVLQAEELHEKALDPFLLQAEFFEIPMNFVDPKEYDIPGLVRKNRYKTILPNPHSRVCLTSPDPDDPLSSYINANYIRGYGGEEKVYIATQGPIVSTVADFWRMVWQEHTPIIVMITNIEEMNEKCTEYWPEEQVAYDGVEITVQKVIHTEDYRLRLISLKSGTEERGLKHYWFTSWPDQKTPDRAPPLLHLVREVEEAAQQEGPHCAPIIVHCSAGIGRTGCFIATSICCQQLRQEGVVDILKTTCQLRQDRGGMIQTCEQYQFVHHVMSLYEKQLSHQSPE
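Material: STEP (striatal-enriched tyrosine phosphatase) enzyme, cell-free; Compound dosing: 20 µM single dose in 1% DMSO; Technique: fluorescence read at 480 nm ex / 540 nm em; Times: reaction 20 min, ambient temperature; Medium: 50 mM Bis-Tris pH 6.0 with 2.5 mM DTT and 0.005% Tween 20; Also added: OMFP at 25 µM.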
LMPTP inh = blocks human LMPTP phosphatase; P24666; recombinant LMPTP-A, OMFP fluorogenic substrate, fluorescence intensity; inhibition, % at 20 µM; actives 0.22% (n = 360,000);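 active means compounds that cut the enzyme signal by at least half of the control window in the single-dose screen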;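 further: plate controls were DMSO wells with enzyme plus substrate for no effect and substrate without enzyme for full effect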
Target sequence (P24666 whole entry, looked up): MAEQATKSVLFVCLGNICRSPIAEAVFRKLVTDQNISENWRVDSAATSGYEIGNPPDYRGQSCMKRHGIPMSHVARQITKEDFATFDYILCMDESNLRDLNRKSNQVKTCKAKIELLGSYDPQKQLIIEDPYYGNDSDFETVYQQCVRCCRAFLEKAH
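Test system – LMPTP-A enzyme · Amount – LMPTP-A at 0.625 nM final in the reaction · Buffer or medium – Bis-Tris pH 6.0, DTT, detergent · Reagent – OMFP 400 µM · Doses – single 20 µM dose · Schedule – reaction 50 min, room temperature, dark · Detection – fluorescence intensity of OMFP turnover product · Evaluation – percent inhibition versus substrate-only and uninhibited controls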
DNMT1 inh = blocks human DNA methyltransferase DNMT1. actives 0.83% (n = 360,000). P26358. inhibition (reported as % activation of signal), % at 10 µM. DNMT1 molecular beacon, Hinp1I cleavage, fluorescence; in the data active means inhibition above about 50%
Scp1 inh = inhibitors of human Scp-1 phosphatase; Q9GZU7; Recombinant Scp1, phosphopeptide, malachite green phosphate absorbance; inhibition, % at 20 µM; actives 0.88% (n = 340,000); AID 493091;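 active means inhibition above about 50% at 20 µM, limit read from the data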;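 further: plate controls were DMSO wells with enzyme for no effect and wells lacking enzyme for full effect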
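System: truncated SCP-1 phosphatase (76-261aa); medium: Tris acetate buffer pH 5.5 with MgCl2 and Tween-20; incubation: 45 min room-temperature reaction, 5 min colour, 30 min stabiliser; compound: single 20 µM dose, 1% DMSO; reagent: Phosphorylated 17-residue peptide substrate; read-out: % inhibition at 20 µM; technique: colorimetric free-phosphate detection, absorbance 630 nm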
Numbers without * were called inactive; / = no result shown. Hits are enriched below; roughly 1.7% of the tested compounds scored in any of these assays.

SMILES	SUMO1-SIM PPI	STEP block	LMPTP inh	DNMT1 inh	Scp1 inh
Cc1cc(N2CCC(C)CC2)nc2cccc(O)c12	1.7	-0.8	61.7*	-13.2	1.2
Cc1cc(N)ccc1N1CCCC1	2.4	24.0	68.0*	83.4*	3.2
CSc1nc(NCC(C)O)c2c3c(sc2n1)CN(C)CC3 (stereo not drawn)	0.6	1.3	0.7	-0.8	14.4
COc1ccc(NC(=O)c2cc(C3CCCCN3C(=O)OCCF)on2)c(C)c1 (stereo not drawn)	2.9	1.5	0.5	-1.8	/
CC[C@@H](C)[C@H](N)C(=O)NC[C@H]1O[C@@H](n2cnc3c(N)ncnc32)[C@H](O)[C@@H]1O	4.1	-1.5	1.7	1.4	6.5
FC(F)(F)c1cnc(/C=C/Nc2ccccc2Cl)c(Cl)c1	-0.5	8.3	1.8	2.5	-2.0
CC1(c2nnnn2-c2ccc3c(c2)OCCO3)CCC(=O)N1CCc1ccc(O)cc1 (stereo not drawn)	-1.0	/	-2.4	/	/
COc1cc(N)c(C(=O)c2nccc3cc(OC)c(OC)cc23)cc1OC	-8.2	3.7	-1.6	-2.8	-5.2
O=C(NN1C(=O)/C(=C/C=C/c2ccccc2)SC1=S)c1ccncc1	53.3*	0.3	4.1	1.2	-1.4
COc1ccc(CNC(=O)C2CCCN(S(=O)(=O)c3ccccc3)C2)cc1 (stereo not drawn)	3.8	1.6	0.8	0.8	-10.7
O=C(Nc1ccc(Nc2ccncc2)cc1)c1ccc(Nc2ccnc3ccc([N+](=O)[O-])cc23)cc1	127.8*	85.3*	77.8*	-70.3	0.4
COc1cc(NC(C)CCCNC(C)C)c2ncccc2c1OC (stereo not drawn)	-6.3	-2.3	-1.0	-4.5	-2.7
CN1Cc2sc(NC(=S)NC(=O)c3ccccc3)c(C#N)c2CC1(C)C	/	/	/	/	2.7
CC(C)CCN1C(=O)c2cccc3c(N)ccc(c23)C1=O	-90.4	-113.9	-5.1	122.4*	-6.6
O=S(=O)(Nc1ccccc1F)c1cccc(NC(=S)NCCN2CCOCC2)c1	3.3	91.5*	5.3	-4.3	-7.3
CCCCCCCCCCCCCCCC[n+]1ccc(C(N)=O)cc1	52.4*	9.0	4.8	1.1	47.3
COC(=O)Cc1csc(Nc2ccc(F)c(Cl)c2)n1	1.4	-3.7	0.9	-1.4	-11.7
NC(=O)NC(=O)CC1S/C(=N/N=C2\CSC(=O)N2)NC1=O (stereo not drawn)	2.9	-2.4	-1.9	4.6	-6.5
CCc1nn2c(=O)cc(COc3ccc(/C=C4\C(=N)N5N=C(C)SC5=NC4=O)cc3)nc2s1	24.1	2.0	4.8	59.1*	33.2
CC(=O)c1ccc(NC(=O)c2ccc(NC(=O)c3ccco3)cc2)cc1	17.8	85.8*	72.2*	32.2	39.5
COc1ccc(N=Cc2c(O)[nH]c3ccccc23)cc1	-13.3	1.6	-0.9	-4.6	-2.2
N=c1c(C(=O)NCc2ccc3c(c2)OCO3)cc2c(=O)n3ccccc3nc2n1Cc1cccnc1	-20.8	1.6	65.2*	0.2	-2.5
O=C(/C=C/c1ccc([N+](=O)[O-])cc1)Oc1ccc(/C=N/NC(=O)c2ccncc2)cc1	47.3*	1.6	46.7	4.9	-6.5
NNc1nc2c(Cl)ccc(Cl)c2s1	3.0	33.0	85.1*	2.1	-1.7
CC(C)(C)OC(=O)N/N=C/c1cc(N=Nc2ccccc2)ccc1O	-0.1	-1.6	2.8	0.6	-11.7
SMILES	SUMO1-SIM PPI	STEP block	LMPTP inh	DNMT1 inh	Scp1 inh
O=C(CSc1nc2ccccc2[nH]1)N1CCCCC1	-2.3	0.4	-0.9	4.7	6.0
C[C@@H]1CN([C@H](C)CO)C(=O)CCCn2cc(nn2)CO[C@H]1CN(C)C(=O)Nc1ccnc(N2CCOCC2)c1	108.1*	2.7	14.0	1.8	/
Cc1noc(C)c1S(=O)(=O)Nc1ccc2c(c1)C(=O)N([C@H](C)CO)C[C@H](C)[C@@H](CN(C)C(=O)Nc1ccc3c(c1)OCO3)O2	0.5	-3.0	-0.7	12.3	76.4*
O=S(=O)(O)c1cccc2c(N=Nc3ccc(O)c4ncccc34)cccc12	27.8	50.9*	51.3*	49.8	94.9*
CN1CCN(C(=O)c2sc(=S)n(-c3ccccc3)c2N)CC1	-11.0	96.4*	2.2	-2.2	22.0
CCn1cc(C(=O)O)c(=O)c2cc(F)c(N3CCN(C(=S)Nc4ccc(OC)cc4)CC3)cc21	-1.8	-2.4	59.1*	6.4	-12.3
C#CCOCCOCCOCCNc1nc(N2CCN(C(=O)CCCCCCCCCCNC(=O)[C@H]([C@@H](C)CC)n3cc(CCCCN=C(N)N)nn3)CC2)nc(N2CCN(C(=O)CCCCCCCCCCNC(=O)[C@H](CO)n3cc(CCCCCN)nn3)CC2)n1	47.0*	14.3	6.2	-80.9	35.0
O=S(=O)(c1ccc2ccccc2c1)N1CCOCC1	5.3	1.9	-0.2	-1.8	-3.6
COc1cc(N)ccc1Nc1c2ccccc2nc2ccccc12	-62.2	5.5	87.3*	-13.8	/
O=C(Nc1ccc(NC(=O)c2cccc([N+](=O)[O-])c2)cc1)c1cccc([N+](=O)[O-])c1	-20.5	-4.2	-0.1	3.8	6.4
O=S(=O)(O)c1ccc(O)c2cc(Nc3ccccc3)ccc12	120.2*	99.4*	95.6*	96.0*	95.8*
Cc1c(CC(=O)O)c(=O)oc2c(C)c(OCc3ccccc3)ccc12	2.6	0.0	-2.3	-2.1	-22.6
O=C1C=C(c2ccc3cc[nH]c3c2)C[C@@H](c2ccc3c(c2)OCO3)C1	-7.5	0.0	5.0	11.5	67.1*
CCn1cc(C(=O)O)c(=O)c2cc(F)c(N3CCN(C(=S)NC(=O)c4ccccc4Cl)CC3)cc21	26.6	6.5	62.5*	-0.2	-10.7
Cc1ccc(N(C)S(=O)(=O)c2cc3c(cc2C)NC(=O)CO3)cc1	1.2	-4.9	-0.1	-3.0	-9.2
NC(=O)C1=C(N=C2CCCCC2)CCCC1	2.4	3.8	-0.6	3.4	-4.7
O=C(Nc1c2ccccc2nc2ccccc12)C(Cl)(Cl)Cl	-9.4	2.8	11.2	51.2*	2.6
CN(C)c1nc(N2CCOCC2)nc(N(c2ccccc2)c2ccccc2)n1	6.4	-4.9	-2.0	-0.7	-2.2
NC1=C(Cl)C(=O)c2ccc(S(N)(=O)=O)cc2C1=O	6.0	8.7	6.3	79.8*	0.0
Cc1ccccc1N=Nc1ccc(O)c2ncccc12	-6.6	3.8	-0.5	71.0*	-0.2
CCOC(=O)c1cnc2c(C)cc(Cl)cc2c1N1CCN(C)CC1	-18.7	-1.5	-2.1	1.6	-15.4
CN(C)c1cc(-c2ccc(Cl)cc2)oc(=O)c1Cl	-22.5	3.4	-0.6	0.1	-10.5
CCCNC(=O)c1ccc(COc2ccc(CCC)cc2OC)o1	-1.1	1.9	0.3	-1.7	1.4
c1cncc(-c2nc3ccccc3s2)c1	48.4*	-0.4	0.4	2.2	-0.8
O=c1cc(-c2ccc(O)c(O)c2)oc2c1ccc1ccccc12	75.2*	4.3	15.2	0.6	1.5
